Laboratory results reported in ChEMBL document CHEMBL1157686, “Synthesis, stereoelectronic characterization and antiparasitic activity of new 1-benzenesulfonyl-2-methyl-1,2,3,4-tetrahydroquinolines” (Bioorg Med Chem, 2010).

Columns and labels:
Plasmodium falciparum = assay: Antiplasmodial activity against chloroquine and pyrimethamine-resistant Plasmodium falciparum K1 infected in rat L6 cells; format: functional, organism-based
Procedure, shortened: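 P. falciparum K1 (chloroquine- and pyrimethamine-resistant) tested in vitro following an earlier-published method. Compounds were run in duplicate over 0.2–300 μM. Values are the mean of four determinations (two per experiment, two independent experiments).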

L6 = assay: Cytotoxicity against rat L6 cells; format: cell-based
Procedure, shortened: (§1)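 Protocol follows an earlier published method. Compounds were tested in duplicate over 0.2–300 μM.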

[1] = Selectivity index, ratio of IC50 for rat L6 cells to IC50 for Trypanosoma cruzi infected in rat L6 cells; format: toxicity, cell-based; settings: read-out: Ratio IC50
Procedure, shortened: (§2)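 SI = IC50 in rat L6 cells / IC50 against the parasite (T. cruzi or P. falciparum K1). Both IC50s came from duplicate in vitro runs over 0.2–300 μM following an earlier-published method, each averaged from four determinations across two independent experiments.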

[2] = Selectivity index, ratio of IC50 for rat L6 cells to IC50 for chloroquine and pyrimethamine-resistant Plasmodium falciparum K1 infected in rat L6 cells; format: toxicity, cell-based; settings: read-out: Ratio IC50; procedure, shortened: as §2
[3] = Ratio of compound IC50 to podophyllotoxin IC50 for rat L6 cells; format: cell-based; settings: read-out: Ratio IC50
[4] = test system: Trypanosoma brucei rhodesiense; assay: Antitrypanosomal activity against Trypanosoma brucei rhodesiense infected in rat L6 cells; format: functional, organism-based; procedure, shortened: as §1
Trypanosoma cruzi [5] = assay: Antitrypanosomal activity against Trypanosoma cruzi infected in rat L6 cells; format: functional, organism-based; procedure, shortened: as §1
Leishmania donovani = assay: Antileishmanial activity against Leishmania donovani infected in rat L6 cells; format: functional, organism-based; procedure, shortened: as §1
Trypanosoma cruzi [6] = assay: Ratio of compound IC50 to benznidazole IC50 for Trypanosoma cruzi infected in rat L6 cells; format: functional

Structure (SMILES) | IC50 (Plasmodium falciparum) [µM] | IC50 (L6) [µM] | selectivity ratio [1] | selectivity ratio [2] | selectivity ratio [3] | IC50 [4] [µM] | IC50 (Trypanosoma cruzi [5]) [µM] | IC50 (Leishmania donovani) [µM] | Ratio IC50 (Trypanosoma cruzi [6])
CC1CCc2ccccc2N1S(=O)(=O)c1cccc([N+](=O)[O-])c1 (stereo unspecified) | 10.3 | 187 | 5.85 | 18.1 | 590 | 33.1 | 31.9 | 24.9 | –
CC1CCc2ccccc2N1 (stereo unspecified) | > 34 | 249 | 1.32 | < 7.32 | – | 87.2 | 189 | > 611 | –
CC1CCc2ccccc2N1S(=O)(=O)c1ccccc1 (stereo unspecified) | 13.2 | 70 | 3.29 | 5.28 | 590 | 52.9 | 21.3 | 174 | –
CC(=O)Nc1ccc(S(=O)(=O)N2c3ccccc3CCC2C)cc1 (stereo unspecified) | > 14.5 | 52 | 2.42 | < 3.58 | 590 | 49.8 | 21.4 | 50.7 | –
Cc1ccc(S(=O)(=O)N2c3ccccc3CCC2C)cc1 (stereo unspecified) | 11 | 4.9 | 0.29 | 0.44 | 590 | 44 | 16.6 | 22.5 | –
CC1CCc2ccccc2N1S(=O)(=O)c1ccc(F)cc1 (stereo unspecified) | 12.1 | 67.6 | 0.3 | 5.58 | 590 | 125 | 224 | 167 | –
CC1CCc2ccccc2N1S(=O)(=O)c1ccc(Cl)cc1 (stereo unspecified) | 8.43 | 20.5 | 1.28 | 2.43 | 590 | 43.5 | 16 | 18.9 | –
CC1CCc2ccccc2N1S(=O)(=O)c1ccc(Br)cc1 (stereo unspecified) | 6.65 | 7.36 | 0.53 | 1.1 | 590 | 40.1 | 13.8 | 21.4 | –
CC1CCc2ccccc2N1S(=O)(=O)c1ccc(N)cc1 (stereo unspecified) | > 16.6 | 35.3 | 1.78 | < 2.13 | 590 | 37.2 | 19.7 | 55.8 | –
CC1CCc2ccccc2N1S(=O)(=O)c1ccc([N+](=O)[O-])cc1 (stereo unspecified) | 8.31 | 248 | 21.7 | 30 | 590 | 153 | 11.4 | > 271 | 7
COc1ccc(S(=O)(=O)N2c3ccccc3CCC2C)cc1 (stereo unspecified) | 11.8 | 5.99 | 0.37 | 0.5 | 590 | 43.9 | 15.9 | 26.7 | –
O=C(Cn1ccnc1[N+](=O)[O-])NCc1ccccc1 [BENZNIDAZOLE] | – | – | – | – | – | – | 1.54 | – | –
Nc1nc(N)nc(Nc2ccc([As]3SCC(CO)S3)cc2)n1 (stereo unspecified) [MELARSOPROL] | – | – | – | – | – | 0.008 | – | – | –
CCCCCCCCCCCCCCCCOP(=O)([O-])OCC[N+](C)(C)C [MILTEFOSINE] | – | – | – | – | – | – | – | 0.25 | –
